# Residues, ends and D or L forms follow the SMILES beside them. *: point of attachment. Cbz = O=C(OCc1ccccc1)*; Boc = CC(C)(C)OC(=O)*; NHBn = c1ccc(CN*)cc1; NHPh = c1ccc(N*)cc1; Bn = c1ccc(C*)cc1
# Tests used:
# [1] = Inhibition of post acid activity of rabbit reticulocyte 20S proteasome; set-up: species or system Oryctolagus cuniculus
# Oryctolagus cuniculus [2] = species on record: Oryctolagus cuniculus; assay: Inhibition of trypsin-like activity of rabbit reticulocyte 20S proteasome at 100 uM
# Outline: (§1)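 Trypsin-like site: proteasome exposed to 0.1-100 µM compound, fluorogenic substrate hydrolysis read 1 h at 37 °C in pH 7.5 20 mM Tris, 1 mM DTT, 10% glycerol without SDS; 3% DMSO final. Initial rates relative to untreated control: >100% expressed as activation factor, <100% as inhibition; Ki via Vi/V0 = 1/(1+[I]/Ki(app)) or IC50 = Ki(1+[S]/Km).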
# [3] = Inhibition of trypsin-like activity of rabbit reticulocyte 20S proteasome; set-up: species or system Oryctolagus cuniculus; outline: as §1
# [4] = Inhibition of chymotrypsin-like activity of rabbit reticulocyte 20S proteasome; set-up: species or system Oryctolagus cuniculus
# Oryctolagus cuniculus [5] = species on record: Oryctolagus cuniculus; assay: Activation of trypsin-like activity of rabbit reticulocyte 20S proteasome relative to control; outline: as §1
# Oryctolagus cuniculus [6] = species on record: Oryctolagus cuniculus; assay: Inhibition of chymotrypsin-like activity of rabbit reticulocyte 20S proteasome at 100 uM
# Oryctolagus cuniculus [7] = species on record: Oryctolagus cuniculus; assay: Inhibition of post acid activity of rabbit reticulocyte 20S proteasome at 100 uM
Structure (SMILES),Ki [1] [µM],inhibition (Oryctolagus cuniculus [2]) [%],Ki [3] [µM],Ki [4] [µM],Fold change (Oryctolagus cuniculus [5]),inhibition (Oryctolagus cuniculus [6]) [%],inhibition (Oryctolagus cuniculus [7]) [%]
CC(C)(C)OC(=O)N[C@@H](Cc1ccc(OCc2ccccc2)cc1)C(=O)N[C@@H](CC(N)=O)C(=O)N[C@@H](Cc1c[nH]c2ccccc12)C(=O)Nc1ccc(O)cc1,23.4,< 20,> 100,> 100,,,
C[C@H](NC(=O)[C@H](Cc1ccc(OCc2ccccc2)cc1)NC(=O)OC(C)(C)C)C(=O)N[C@@H](Cc1c[nH]c2ccccc12)C(=O)NCc1ccccc1 (Boc-Tyr(Bn)-Ala-Trp-NHBn),55.4,,,> 100,1.7,< 20,
CNC(=O)[C@@H](Cc1c[nH]c2c(-c3ccc(C[C@H](NC(=O)OC(C)(C)C)C(=O)N[C@H](C)C(=O)OC)cc3OCc3ccccc3)cccc12)NC(=O)OCc1ccccc1,> 100,,21.5,> 100,,20,
CC(C)(C)OC(=O)NCCCC[C@H](NC(=O)[C@H](Cc1ccc(OCc2ccccc2)cc1)NC(=O)OC(C)(C)C)C(=O)N[C@@H](Cc1c[nH]c2ccccc12)C(=O)Nc1ccc(O)cc1,> 100,,> 100,65.7,,,< 20
CCOC(=O)[C@@H](Cc1c[nH]c2c(-c3ccc(C[C@H](NC(=O)OC(C)(C)C)C(=O)N[C@H](CC(C)C)C(=O)OC)cc3OCc3ccccc3)cccc12)NC(=O)OCc1ccccc1,> 100,,,> 100,1.4,< 20,20
NCCCC[C@H](NC(=O)[C@@H](N)Cc1ccc(OCc2ccccc2)cc1)C(=O)N[C@@H](Cc1c[nH]c2ccccc12)C(=O)Nc1ccccc1 (H-Tyr(Bn)-Lys-Trp-NHPh),> 100,,1.12,2.22,,,< 20
NCCCC[C@H](NC(=O)[C@@H](N)Cc1ccc(OCc2ccccc2)cc1)C(=O)N[C@@H](Cc1c[nH]c2ccccc12)C(=O)NCc1ccccc1 (H-Tyr(Bn)-Lys-Trp-NHBn),> 100,,0.32,1.07,,,< 20
COC(=O)[C@H](Cc1c[nH]c2c(Br)cccc12)NC(=O)[C@H](CC(C)C)NC(=O)[C@H](Cc1ccc(OCc2ccccc2)c(I)c1)NC(=O)OC(C)(C)C,> 100,,,> 100,2,< 20,< 20
CC(C)C[C@@H](C=O)NC(=O)[C@H](CC(C)C)NC(=O)[C@H](CC(C)C)NC(=O)OCc1ccccc1 [MG-132] (Cbz-Leu-Leu-Leu-aldehyde),0.67,,4.5,0.075,,,
C[C@H](NC(=O)[C@H](Cc1ccc(O)cc1)NC(=O)OC(C)(C)C)C(=O)N[C@@H](Cc1c[nH]c2ccccc12)C(=O)O (Boc-Tyr-Ala-Trp-OH),> 100,,,> 100,6.8,< 20,< 20
COC(=O)[C@@H]1Cc2c[nH]c3c(cccc23)-c2ccc(cc2OCc2ccccc2)C[C@H](NC(=O)OC(C)(C)C)C(=O)N[C@@H](CC(C)C)C(=O)N1,> 100,,,> 100,1.4,< 20,< 20
CC(C)C[C@H](NC(=O)[C@H](Cc1ccc(OCc2ccccc2)cc1)NC(=O)OC(C)(C)C)C(=O)N[C@@H](Cc1c[nH]c2ccccc12)C(=O)Nc1ccc(O)cc1,96.4,,,> 100,1.6,< 20,
COC(=O)[C@H](Cc1c[nH]c2ccccc12)NC(=O)[C@H](C)NC(=O)[C@H](Cc1ccc(O)cc1)NC(=O)OC(C)(C)C (Boc-Tyr-Ala-Trp-OMe),8.7,,,9.2,6,,
COC(=O)[C@@H]1Cc2c[nH]c3c(cccc23)-c2ccc(cc2OC)C[C@H](NC(=O)OC(C)(C)C)C(=O)N[C@@H](C)C(=O)N1,37.1,< 20,> 100,> 100,,< 20,< 20
COC(=O)[C@H](Cc1c[nH]c2ccccc12)NC(=O)[C@H](C)NC(=O)[C@H](Cc1ccc(OCc2ccccc2)cc1)NC(=O)OC(C)(C)C (Boc-Tyr(Bn)-Ala-Trp-OMe),> 100,,,44.8,9.8,,
NCCCC[C@H](NC(=O)[C@@H](N)Cc1ccc(OCc2ccccc2)cc1)C(=O)N[C@@H](Cc1c[nH]c2ccccc12)C(=O)Nc1ccc(O)cc1,> 100,,0.98,0.85,,,< 20
CC(C)(C)OC(=O)N[C@@H](Cc1ccc(OCc2ccccc2)cc1)C(=O)NCC(=O)N[C@@H](Cc1c[nH]c2ccccc12)C(=O)NCc1ccccc1 (Boc-Tyr(Bn)-Gly-Trp-NHBn),31.5,,,> 100,1.7,< 20,
CC(C)(C)OC(=O)NCCCC[C@H](NC(=O)[C@H](Cc1ccc(OCc2ccccc2)cc1)NC(=O)OC(C)(C)C)C(=O)N[C@@H](Cc1c[nH]c2ccccc12)C(=O)Nc1ccccc1 (Boc-Tyr(Bn)-Lys(Boc)-Trp-NHPh),> 100,,,> 100,1.6,< 20,< 20
COC(=O)[C@@H]1Cc2c[nH]c3c(cccc23)-c2ccc(cc2OC)C[C@H](NC(=O)OC(C)(C)C)C(=O)N[C@@H](CC(C)C)C(=O)N1,> 100,,,> 100,1.8,< 20,
CC(C)(C)OC(=O)N[C@@H](Cc1ccc(OCc2ccccc2)cc1)C(=O)N[C@@H](CCCN(C(=N)NC(=O)OCc1ccccc1)C(=O)OCc1ccccc1)C(=O)N[C@@H](Cc1c[nH]c2ccccc12)C(=O)NCc1ccccc1,> 100,,,> 100,1.9,< 20,< 20
CC(C)C[C@H](NC(=O)[C@@H](N)Cc1ccc(OCc2ccccc2)cc1)C(=O)N[C@@H](Cc1c[nH]c2ccccc12)C(=O)NCCCCN,22.5,,0.33,3.69,,,
CNC(=O)[C@H](Cc1c[nH]c2c(Br)cccc12)NC(=O)[C@H](C)NC(=O)[C@H](Cc1ccc(OCc2ccccc2)c(I)c1)NC(=O)OC(C)(C)C,30.2,< 20,> 100,59.3,,,
CC(C)C[C@H](NC(=O)[C@H](Cc1ccc(OCc2ccccc2)cc1)NC(=O)OC(C)(C)C)C(=O)N[C@@H](Cc1c[nH]c2ccccc12)C(=O)NCCCCNC(=O)OC(C)(C)C,31.5,,,81.8,2.3,,

# Results, then the compound that gave them:
Ki [1] [µM],inhibition (Oryctolagus cuniculus [2]) [%],Ki [3] [µM],Ki [4] [µM],Fold change (Oryctolagus cuniculus [5]),inhibition (Oryctolagus cuniculus [6]) [%],inhibition (Oryctolagus cuniculus [7]) [%],Structure (SMILES)
0.6,,3.9,1.2,,,,CC(C)(C)OC(=O)N[C@@H](Cc1ccc(O)cc1)C(=O)N[C@@H](CCCNC(=N)N)C(=O)N[C@@H](Cc1c[nH]c2ccccc12)C(=O)NCc1ccccc1 (Boc-Tyr-Arg-Trp-NHBn)
55.4,< 20,> 100,14.1,,,,COC(=O)[C@H](Cc1c[nH]c2c(Br)cccc12)NC(=O)[C@H](CC(N)=O)NC(=O)[C@H](Cc1ccc(OCc2ccccc2)c(I)c1)NC(=O)OC(C)(C)C
> 100,< 20,> 100,> 100,,< 20,< 20,CCOC(=O)[C@H](Cc1c[nH]c2c(Br)cccc12)NC(=O)[C@H](CC(C)C)NC(=O)[C@H](Cc1ccc(OCc2ccccc2)c(I)c1)NC(=O)OC(C)(C)C
74,< 20,> 100,59.3,,,,COC(=O)[C@H](Cc1c[nH]c2c(Br)cccc12)NC(=O)[C@H](C)NC(=O)[C@H](Cc1ccc(OC)c(I)c1)NC(=O)OC(C)(C)C
> 100,,,> 100,1.9,< 20,< 20,CC(C)C[C@H](NC(=O)[C@H](Cc1ccc(OCc2ccccc2)cc1)NC(=O)OC(C)(C)C)C(=O)N[C@@H](Cc1c[nH]c2ccccc12)C(=O)Nc1ccccc1 (Boc-Tyr(Bn)-Leu-Trp-NHPh)
> 100,,69,> 100,,< 20,< 20,CNC(=O)[C@@H](Cc1c[nH]c2c(-c3ccc(C[C@H](NC(=O)OC(C)(C)C)C(=O)N[C@H](CC(C)C)C(=O)OC)cc3OCc3ccccc3)cccc12)NC(=O)OCc1ccccc1
> 100,,,> 100,1.5,< 20,< 20,C[C@H](NC(=O)[C@H](Cc1ccc(OCc2ccccc2)cc1)NC(=O)OC(C)(C)C)C(=O)N[C@@H](Cc1c[nH]c2ccccc12)C(=O)O (Boc-Tyr(Bn)-Ala-Trp-OH)
> 100,< 20,> 100,> 100,,< 20,,CCOC(=O)[C@H](Cc1c[nH]c2c(Br)cccc12)NC(=O)[C@H](CC(C)C)NC(=O)[C@H](Cc1ccc(OC)c(I)c1)NC(=O)OC(C)(C)C
> 100,,,> 100,1.8,< 20,< 20,CC(C)(C)OC(=O)N[C@@H](Cc1ccc(OCc2ccccc2)cc1)C(=O)NCC(=O)N[C@@H](Cc1c[nH]c2ccccc12)C(=O)O (Boc-Tyr(Bn)-Gly-Trp-OH)
96.4,< 20,> 100,> 100,,< 20,,COC(=O)[C@H](Cc1c[nH]c2c(Br)cccc12)NC(=O)[C@H](C)NC(=O)[C@H](Cc1ccc(OCc2ccccc2)c(I)c1)NC(=O)OC(C)(C)C
> 100,,> 100,0.48,,,,C[C@H](NC(=O)[C@@H](N)Cc1ccc(OCc2ccccc2)cc1)C(=O)N[C@@H](Cc1c[nH]c2ccccc12)C(=O)NCc1ccccc1 (H-Tyr(Bn)-Ala-Trp-NHBn)
